Laboratory results taken from ChEMBL document CHEMBL4043303, “Development of Novel Melanocortin Receptor Agonists Based on the Cyclic Peptide Framework of Sunflower Trypsin Inhibitor-1” (J Med Chem, 2018).
Calls of active or inactive are those of the source. The calls are words filed in the database; no cut-off is given here. Where a SMILES comes first, the peptide text is derived from it. Bridges are numbered along the chain shown (N, C = ends). [ ]: non-standard residue; d: D form. NMeW = CN[C@@H](Cc1c[nH]c2ccccc12)C(=O)O

Assays:
[1] = biological target: T1, Melanocyte-stimulating hormone receptor (Homo sapiens, UniProt Q01726); test: Agonist activity at human MC1R expressed in low doxycyclin-treated HEK293 cell membranes assessed as increase in cAMP production after 45 mins by HTRF method; type: functional, cell-based
Bos taurus = species on record: Bos taurus; test: Inhibition of bovine trypsin at 5 uM using Boc-QAR-pNA as substrate preincubated for 1 hr followed by substrate addition measured every 30 secs for 300 secs by […]
Melanocortin receptor 4 [2] = biological target: T2, Melanocortin receptor 4 (Homo sapiens, UniProt P32245); test: Agonist activity at human MC4R expressed in high doxycyclin-treated HEK293 cell membranes assessed as increase in cAMP production after 15 mins by HTRF method; type: functional, cell-based
T2 sequence (P32245 whole entry): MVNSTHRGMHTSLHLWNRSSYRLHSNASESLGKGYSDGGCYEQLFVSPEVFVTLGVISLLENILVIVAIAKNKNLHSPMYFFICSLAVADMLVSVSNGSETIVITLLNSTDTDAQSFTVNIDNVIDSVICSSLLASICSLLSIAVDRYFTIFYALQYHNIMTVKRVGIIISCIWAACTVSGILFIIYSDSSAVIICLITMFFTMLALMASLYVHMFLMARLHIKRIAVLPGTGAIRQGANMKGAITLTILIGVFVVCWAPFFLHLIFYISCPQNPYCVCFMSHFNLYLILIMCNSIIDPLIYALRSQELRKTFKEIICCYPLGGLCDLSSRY
How it was run: (§1)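 T-REx-293 cells stably expressing doxycycline-inducible human MC1R, MC3R or MC4R; expression induced 24 h with 0.1 ng/mL (low) or 10 ng/mL (high, MC4R only) doxycycline. 1000 cells/well in HBSS, 20 mM HEPES pH 7.4, 0.1% BSA, 1 mM IBMX; stimulated at 37 °C. Time-resolved FRET cAMP read-out normalized to NDP-α-MSH maximum.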

Melanocortin receptor 4 [3] = biological target: T2, Melanocortin receptor 4; test: Displacement of [125I]-NDP-alpha-MSH from human MC4R LBD expressed in HEK293 cell membranes incubated for 16 to 23 hrs in dark by scintillation proximity assay; design: concentration or dose not given beside the values; conditions: for inhibition: concentration not given here
Melanocortin receptor 5 = Melanocortin receptor 5 (Homo sapiens, UniProt P33032); test: Displacement of [125I]-NDP-alpha-MSH from human MC5R LBD expressed in HEK293 cell membranes incubated for 16 to 23 hrs in dark by scintillation proximity assay; design: concentration or dose not given beside the values; conditions: for inhibition: concentration not given here
Melanocortin receptor 5, sequence (P33032 whole entry, the tested form may be a part): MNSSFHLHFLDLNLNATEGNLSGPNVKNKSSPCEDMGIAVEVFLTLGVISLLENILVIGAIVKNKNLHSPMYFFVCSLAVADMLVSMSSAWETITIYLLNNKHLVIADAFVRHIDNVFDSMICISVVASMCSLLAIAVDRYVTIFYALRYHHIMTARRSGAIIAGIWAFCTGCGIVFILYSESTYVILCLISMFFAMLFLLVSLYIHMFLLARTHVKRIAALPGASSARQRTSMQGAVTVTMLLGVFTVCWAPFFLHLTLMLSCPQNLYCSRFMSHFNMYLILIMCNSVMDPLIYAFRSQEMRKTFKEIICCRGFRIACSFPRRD

Melanocortin receptor 3 [4] = biological target: T3, Melanocortin receptor 3 (Homo sapiens, UniProt P41968); test: Displacement of [125I]-NDP-alpha-MSH from human MC3R LBD expressed in HEK293 cell membranes incubated for 16 to 23 hrs in dark by scintillation proximity assay; design: concentration or dose not given beside the values; conditions: for inhibition: concentration not given here
T3 sequence (P41968 whole entry, the tested form may be a part): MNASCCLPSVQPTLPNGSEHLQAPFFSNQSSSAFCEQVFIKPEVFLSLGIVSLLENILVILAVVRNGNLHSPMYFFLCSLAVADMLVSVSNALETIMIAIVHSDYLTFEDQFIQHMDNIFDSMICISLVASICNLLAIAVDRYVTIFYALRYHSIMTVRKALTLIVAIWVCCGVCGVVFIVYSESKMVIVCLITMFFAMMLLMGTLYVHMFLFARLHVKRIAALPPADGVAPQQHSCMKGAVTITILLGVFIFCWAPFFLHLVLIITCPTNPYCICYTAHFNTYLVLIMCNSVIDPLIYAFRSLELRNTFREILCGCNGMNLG

Melanocortin receptor 4 [5] = biological target: T2, Melanocortin receptor 4; test: Agonist activity at human MC4R expressed in low doxycyclin-treated HEK293 cell membranes assessed as increase in cAMP production after 45 mins by HTRF method; type: functional, cell-based; how it was run: as §1
Melanocortin receptor 3 [6] = biological target: T3, Melanocortin receptor 3; test: Agonist activity at human MC3R expressed in low doxycyclin-treated HEK293 cell membranes assessed as increase in cAMP production after 45 mins by HTRF method; type: functional, cell-based; design: concentration or dose not given beside the values; how it was run: as §1
[7] = biological target: T1, Melanocyte-stimulating hormone receptor; test: Displacement of [125I]-NDP-alpha-MSH from human MC1R LBD expressed in HEK293 cell membranes incubated for 16 to 23 hrs in dark by scintillation proximity assay; design: concentration or dose not given beside the values; conditions: for inhibition: concentration not given here
[8] = Solubility of the compound in water at 1 mM; type: physicochemical; conditions: buffer, 1000 µM
Melanocortin receptor 3 [9] = biological target: T3, Melanocortin receptor 3; test: Displacement of [125I]-NDP-alpha-MSH from human MC3R LBD expressed in HEK293 cell membranes up to 100 uM incubated for 16 to 23 hrs in dark by scintillation proximity assay
Melanocortin receptor 3 [10] = biological target: T3, Melanocortin receptor 3; test: Agonist activity at human MC3R expressed in low doxycyclin-treated HEK293 cell membranes assessed as increase in cAMP production up to 100 uM after 45 mins by HTRF method; type: functional, cell-based
How it was run: (§2)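 Stable T-REx-293 clones (Zeocin-selected, human receptor cDNA in pcDNA4/TO), receptor expression induced with 0.1 ng/mL doxycycline for 24 h. 1000 cells/well in HBSS with Ca2+/Mg2+, 20 mM HEPES pH 7.4, 0.1% BSA. Stimulation for 45 min at 37 °C with 1 mM IBMX. cAMP read by LANCE HTRF (665/615 nm).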

Melanocortin receptor 4 [11] = biological target: T2, Melanocortin receptor 4; test: Agonist activity at human MC4R expressed in low doxycyclin-treated HEK293 cell membranes assessed as increase in cAMP production up to 100 uM after 45 mins by HTRF method; type: functional, cell-based; how it was run: as §2

Row | Activity [1] [%] | Activity (Melanocortin receptor 4 [2]) [%] | inhibition (Melanocortin receptor 4 [3]) [%] | inhibition (Melanocortin receptor 5) [%] | inhibition (Melanocortin receptor 3 [4]) [%] | Activity (Melanocortin receptor 3 [6]) [%] | inhibition [7] [%] | solubility [8] | SMILES | inhibition (Bos taurus) | Activity (Melanocortin receptor 4 [5]) [%] | also measured
1 | 100 | 100 | 100 | 100 | 100 | 100 | 100 | Soluble | CC[C@H](C)[C@@H]1NC(=O)[C@@H]2CCCN2C(=O)[C@H](Cc2c[nH]c3ccccc23)N(C)C(=O)[C@H](CCCNC(=N)N)NC(=O)[C@@H](Cc2ccccc2)NC(=O)[C@H](Cc2cnc[nH]2)NC(=O)[C@H]([C@@H](C)O)NC(=O)[C@@H]2CSSC[C@H](NC1=O)C(=O)N[C@@H](Cc1ccccc1)C(=O)N1CCC[C@H]1C(=O)N[C@@H](CC(=O)O)C(=O)NCC(=O)N[C@@H](CCCNC(=N)N)C(=O)N2 (cyclo(CFPDGRCTH[dF]R[NMeW]PI); disulfide 1-7) | – | 100 | –
2 | 100 | 100 | 100 | 100 | – | – | 100 | Soluble | CC[C@H](C)[C@@H]1NC(=O)[C@@H]2CCCN2C(=O)[C@H](Cc2c[nH]c3ccccc23)N(C)C(=O)[C@H](CCCNC(=N)N)N(C)C(=O)[C@@H](Cc2ccccc2)NC(=O)[C@H](Cc2cnc[nH]2)N(C)C(=O)[C@H]([C@@H](C)O)NC(=O)[C@@H]2CSSC[C@H](NC1=O)C(=O)N[C@@H](Cc1ccccc1)C(=O)N1CCC[C@H]1C(=O)N[C@@H](CC(=O)O)C(=O)NCC(=O)N[C@@H](CCCNC(=N)N)C(=O)N2 | – | – | inhibition (Melanocortin receptor 3 [9]): inactive; Activity (Melanocortin receptor 3 [10]): inactive; Activity (Melanocortin receptor 4 [11]): inactive
3 | 100 | 100 | 100 | 100 | 100 | 100 | 100 | Soluble | CC[C@H](C)[C@@H]1NC(=O)[C@@H]2CCCN2C(=O)[C@H](Cc2c[nH]c3ccccc23)N(C)C(=O)[C@H](CCCNC(=N)N)NC(=O)[C@@H](Cc2ccccc2)NC(=O)[C@H](Cc2cnc[nH]2)N(C)C(=O)[C@H]([C@@H](C)O)NC(=O)[C@@H]2CSSC[C@H](NC1=O)C(=O)N[C@@H](Cc1ccccc1)C(=O)N1CCC[C@H]1C(=O)N[C@@H](CC(=O)O)C(=O)NCC(=O)N[C@@H](CCCNC(=N)N)C(=O)N2 | – | – | Activity (Melanocortin receptor 4 [11]): inactive
4 | 100 | 100 | 100 | 100 | 100 | 100 | 100 | Soluble | CC[C@H](C)[C@@H]1NC(=O)[C@@H]2CCCN2C(=O)[C@H](Cc2c[nH]c3ccccc23)N(C)C(=O)[C@H](CCCNC(=N)N)N(C)C(=O)[C@@H](Cc2ccccc2)NC(=O)[C@H](Cc2cnc[nH]2)NC(=O)[C@H]([C@@H](C)O)NC(=O)[C@@H]2CSSC[C@H](NC1=O)C(=O)N[C@@H](Cc1ccccc1)C(=O)N1CCC[C@H]1C(=O)N[C@@H](CC(=O)O)C(=O)NCC(=O)N[C@@H](CCCNC(=N)N)C(=O)N2 | – | 100 | –

The next lines start with the compound.

Row | SMILES | Activity [1] [%] | Activity (Melanocortin receptor 4 [2]) [%] | inhibition (Melanocortin receptor 4 [3]) [%] | inhibition (Melanocortin receptor 5) [%] | inhibition (Melanocortin receptor 3 [4]) [%] | Activity (Melanocortin receptor 3 [6]) [%] | inhibition [7] [%] | solubility [8] | inhibition (Bos taurus) | Activity (Melanocortin receptor 4 [5]) [%] | also measured
5 | CC[C@H](C)[C@@H]1NC(=O)[C@@H]2CCCN2C(=O)[C@@H]2CCCN2C(=O)[C@H]([C@@H](C)CC)NC(=O)[C@H](CO)NC(=O)[C@H](C)NC(=O)[C@H]([C@H](C)O)NC(=O)[C@@H]2CSSC[C@H](NC1=O)C(=O)N[C@@H](Cc1cnc[nH]1)C(=O)N[C@H](Cc1ccccc1)C(=O)N(C)[C@@H](CCCNC(=N)N)C(=O)N[C@@H](Cc1c[nH]c3ccccc13)C(=O)N[C@@H](CCCNC(=N)N)C(=O)N2 | 100 | 100 | 100 | 100 | 100 | 100 | 100 | – | Active | 100 | –
6 | CC[C@H](C)[C@@H]1NC(=O)[C@@H]2CCCN2C(=O)[C@H](Cc2c[nH]c3ccccc23)NC(=O)[C@H](CCCNC(=N)N)NC(=O)[C@@H](Cc2ccccc2)NC(=O)[C@H](Cc2cnc[nH]2)N(C)C(=O)[C@H]([C@@H](C)O)NC(=O)[C@@H]2CSSC[C@H](NC1=O)C(=O)N[C@@H](Cc1ccccc1)C(=O)N1CCC[C@H]1C(=O)N[C@@H](CC(=O)O)C(=O)NCC(=O)N[C@@H](CCCNC(=N)N)C(=O)N2 | 100 | 100 | 100 | 100 | 100 | 100 | 100 | Soluble | – | 100 | –
7 | CC[C@H](C)[C@@H]1NC(=O)[C@@H]2CCCN2C(=O)[C@@H]2CCCN2C(=O)[C@H]([C@@H](C)CC)NC(=O)[C@H](CO)NC(=O)[C@H](C)NC(=O)[C@H]([C@H](C)O)NC(=O)[C@@H]2CSSC[C@H](NC1=O)C(=O)N[C@@H](Cc1cnc[nH]1)C(=O)N[C@@H](Cc1ccccc1)C(=O)N[C@@H](CCCNC(=N)N)C(=O)N[C@@H](Cc1c[nH]c3ccccc13)C(=O)N[C@@H](CCCNC(=N)N)C(=O)N2 | 100 | 100 | 100 | 100 | 100 | 100 | 100 | Soluble | – | 100 | EC50 [1]: 41.7 nM; EC50 (Melanocortin receptor 4 [2]): 3.09 µM; Ki (Melanocortin receptor 4 [3]): 25.1 µM; IC50 (Melanocortin receptor 5): 4.07 µM; Ki (Melanocortin receptor 3 [4]): 23.4 µM; EC50 (Melanocortin receptor 4 [5]): > 100 µM; EC50 (Melanocortin receptor 3 [6]): 2140 nM; Ki [7]: 363 nM
8 | CC[C@H](C)[C@@H]1NC(=O)[C@@H]2CCCN2C(=O)[C@@H]2CCCN2C(=O)[C@H]([C@@H](C)CC)NC(=O)[C@H](CO)NC(=O)[C@H](C)NC(=O)[C@H]([C@H](C)O)NC(=O)[C@@H]2CSSC[C@H](NC1=O)C(=O)N[C@@H](Cc1cnc[nH]1)C(=O)N[C@H](Cc1ccccc1)C(=O)N[C@@H](CCCNC(=N)N)C(=O)N[C@@H](Cc1c[nH]c3ccccc13)C(=O)N[C@@H](CCCNC(=N)N)C(=O)N2 | 100 | 100 | 100 | 100 | 100 | 100 | 100 | – | Active | 100 | –
9 | CC[C@H](C)[C@@H]1NC(=O)[C@@H]2CCCN2C(=O)[C@@H]2CCCN2C(=O)[C@H]([C@@H](C)CC)NC(=O)[C@H](CO)NC(=O)[C@H](C)NC(=O)[C@H]([C@H](C)O)NC(=O)[C@@H]2CSSC[C@H](NC1=O)C(=O)N[C@@H](Cc1cnc[nH]1)C(=O)N[C@H](Cc1ccccc1)C(=O)N(C)[C@@H](CCCNC(=N)N)C(=O)N(C)[C@@H](Cc1c[nH]c3ccccc13)C(=O)N[C@@H](CCCNC(=N)N)C(=O)N2 | 100 | 100 | 100 | 100 | 100 | 100 | 100 | – | Active | 100 | –
10 | CC[C@H](C)[C@@H]1NC(=O)[C@@H]2CCCN2C(=O)[C@H](Cc2c[nH]c3ccccc23)NC(=O)[C@H](CCCNC(=N)N)NC(=O)[C@@H](Cc2ccccc2)NC(=O)[C@H](Cc2cnc[nH]2)NC(=O)[C@H]([C@@H](C)O)NC(=O)[C@@H]2CSSC[C@H](NC1=O)C(=O)N[C@@H](Cc1ccccc1)C(=O)N1CCC[C@H]1C(=O)N[C@@H](CC(=O)O)C(=O)NCC(=O)N[C@@H](CCCNC(=N)N)C(=O)N2 | 100 | 100 | 100 | 100 | 100 | 100 | 100 | Soluble | – | 100 | –
